Source: ChEMBL document CHEMBL1944524, “Synthesis and structure-activity relationship of 5-pyridazin-3-one phenoxypiperidines as potent, selective histamine H(3) receptor inverse agonists” (Bioorg Med Chem Lett, 2012)

Assays:
[1] = Half life in rat at 1 mg/kg, iv; format: ADME, organism-based; parameters: dose 1 mg/kg, route intravenous; conditions: in vivo
Method in brief: (§1)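 Rat PK study, dosed 1 mg/kg iv plus 10 or 5 mg/kg po. iv vehicle 3% DMSO, 30% solutol, 67% phosphate buffered saline; oral vehicle 50% Tween 80, 40% propylene carbonate, 10% propylene glycol.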

[2] = Volume of distribution in rat at 1 mg/kg, iv; format: ADME, organism-based; parameters: dose 1 mg/kg, route intravenous; conditions: in vivo; method in brief: as §1
[3] = Clearance in rat at 1 mg/kg, iv; format: ADME, organism-based; parameters: dose 1 mg/kg, route intravenous; conditions: in vivo; method in brief: as §1
[4] = Ratio of drug level in brain to plasma in rat at 10 mg/kg, ip after 6 hrs; format: ADME, organism-based; parameters: dose 10 mg/kg, route intraperitoneal; conditions: read-out: BPR
Method in brief: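 Brain and plasma levels measured in rat 6 h after a 10 mg/kg ip dose; value is brain/plasma ratio.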

Histamine H3 receptor [5] = molecular target: Histamine H3 receptor (Rattus norvegicus, UniProt Q9QYN8); experiment: Displacement of [3H]N-alpha-methylhistamine from rat histamine H3 receptor expressed in CHO cells; format: cell-based
Sequence of Histamine H3 receptor (Rattus norvegicus, UniProt Q9QYN8) (Q9QYN8 whole entry): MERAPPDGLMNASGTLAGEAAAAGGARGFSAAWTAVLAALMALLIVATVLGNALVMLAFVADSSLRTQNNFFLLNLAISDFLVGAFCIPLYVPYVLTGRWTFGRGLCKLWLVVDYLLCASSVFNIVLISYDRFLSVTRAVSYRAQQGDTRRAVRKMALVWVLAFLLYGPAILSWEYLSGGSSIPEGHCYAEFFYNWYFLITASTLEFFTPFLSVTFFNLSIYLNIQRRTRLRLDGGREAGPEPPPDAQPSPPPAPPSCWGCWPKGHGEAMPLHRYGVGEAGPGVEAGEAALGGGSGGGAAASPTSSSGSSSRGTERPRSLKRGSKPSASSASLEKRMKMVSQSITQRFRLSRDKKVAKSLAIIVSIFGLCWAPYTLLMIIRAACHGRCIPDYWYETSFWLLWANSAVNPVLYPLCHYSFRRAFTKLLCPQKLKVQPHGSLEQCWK

[6] = Cmax in rat at 5 mg/kg, po; format: ADME, organism-based; parameters: dose 5 mg/kg, route oral; conditions: in vivo; method in brief: as §1
[7] = Tmax in rat at 5 mg/kg, po; format: ADME, organism-based; parameters: dose 5 mg/kg, route oral; conditions: in vivo; method in brief: as §1
[8] = Oral bioavailability in rat at 5 mg/kg; format: ADME, organism-based; conditions: in vivo; method in brief: as §1
[9] = AUC in rat at 5 mg/kg, po; format: ADME, organism-based; parameters: dose 5 mg/kg, route oral; conditions: plasma; method in brief: as §1
Histamine H3 receptor [10] = molecular target: Histamine H3 receptor (Homo sapiens, UniProt Q9Y5N1); experiment: Displacement of [3H]N-alpha-methylhistamine from human histamine H3 receptor expressed in CHO cells; format: cell-based
Sequence of Histamine H3 receptor (Homo sapiens, UniProt Q9Y5N1) (Q9Y5N1 whole entry): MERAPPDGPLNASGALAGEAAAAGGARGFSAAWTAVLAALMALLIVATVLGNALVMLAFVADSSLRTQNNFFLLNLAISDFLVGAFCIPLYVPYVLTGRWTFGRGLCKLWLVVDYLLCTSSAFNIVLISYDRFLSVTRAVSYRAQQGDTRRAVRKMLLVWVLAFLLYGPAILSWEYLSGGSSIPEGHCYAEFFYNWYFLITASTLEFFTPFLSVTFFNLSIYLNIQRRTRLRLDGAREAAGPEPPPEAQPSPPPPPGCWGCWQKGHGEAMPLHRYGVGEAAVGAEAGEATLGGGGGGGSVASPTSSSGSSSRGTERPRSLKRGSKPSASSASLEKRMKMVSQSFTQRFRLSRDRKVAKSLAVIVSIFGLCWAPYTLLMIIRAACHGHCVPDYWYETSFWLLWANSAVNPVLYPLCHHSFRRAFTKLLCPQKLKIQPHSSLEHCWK

[11] = Half life in human liver microsomes; format: ADME, Microsome
Method in brief: (§2)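 Stability in liver microsomes from rat, dog or human; half-life (min) determined.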

[12] = Half life in rat liver microsomes; format: ADME, Microsome; method in brief: as §2
[13] = Half life in dog liver microsomes; format: ADME, Canis lupus familiaris, Microsome; method in brief: as §2
[14] = Inhibition of cytochrome P450; format: ADME
Method in brief: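 CYP inhibition assessed against 5 CYP isoforms; IC50 determined.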

[15] = molecular target: Histamine H1 receptor (Homo sapiens) (UniProt P35367); experiment: Inhibition of human histamine H1 receptor at 10 uM
Sequence of Histamine H1 receptor (Homo sapiens) (P35367 whole entry): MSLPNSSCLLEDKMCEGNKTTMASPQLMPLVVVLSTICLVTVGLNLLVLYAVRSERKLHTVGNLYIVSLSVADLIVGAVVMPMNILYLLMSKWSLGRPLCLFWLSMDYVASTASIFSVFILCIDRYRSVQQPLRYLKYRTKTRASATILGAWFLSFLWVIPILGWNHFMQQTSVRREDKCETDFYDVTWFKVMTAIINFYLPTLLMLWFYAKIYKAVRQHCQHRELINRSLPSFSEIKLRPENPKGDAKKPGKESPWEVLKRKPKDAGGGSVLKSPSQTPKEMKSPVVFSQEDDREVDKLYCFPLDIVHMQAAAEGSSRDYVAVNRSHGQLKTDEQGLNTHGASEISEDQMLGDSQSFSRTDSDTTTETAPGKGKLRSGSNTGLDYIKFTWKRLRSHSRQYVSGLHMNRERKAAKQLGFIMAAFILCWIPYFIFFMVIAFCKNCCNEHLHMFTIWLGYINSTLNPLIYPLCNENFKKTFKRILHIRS
Method in brief: (§3)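 Selectivity screen against human H1, H2 and H4 receptors; percent inhibition at 10 µM.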

[16] = molecular target: Histamine H2 receptor (Homo sapiens) (UniProt P25021); experiment: Inhibition of human histamine H2 receptor at 10 uM; method in brief: as §3
Sequence of Histamine H2 receptor (Homo sapiens) (P25021 whole entry): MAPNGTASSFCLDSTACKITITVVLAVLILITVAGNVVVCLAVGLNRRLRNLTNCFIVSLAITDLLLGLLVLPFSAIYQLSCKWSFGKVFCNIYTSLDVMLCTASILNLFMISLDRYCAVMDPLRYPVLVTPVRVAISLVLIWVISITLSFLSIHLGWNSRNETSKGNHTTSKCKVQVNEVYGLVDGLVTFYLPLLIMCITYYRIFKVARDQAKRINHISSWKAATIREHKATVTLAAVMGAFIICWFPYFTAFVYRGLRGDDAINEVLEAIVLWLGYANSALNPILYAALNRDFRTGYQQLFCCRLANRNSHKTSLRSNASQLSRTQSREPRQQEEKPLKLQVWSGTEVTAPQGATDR

[17] = molecular target: Histamine H4 receptor (Homo sapiens) (UniProt Q9H3N8); experiment: Inhibition of human histamine H4 receptor at 10 uM; method in brief: as §3
[18] = molecular target: T1, Muscarinic acetylcholine receptor M2 (Homo sapiens, UniProt P08172); experiment: Inhibition of muscarinic M2 receptor
T1 sequence (P08172 whole entry): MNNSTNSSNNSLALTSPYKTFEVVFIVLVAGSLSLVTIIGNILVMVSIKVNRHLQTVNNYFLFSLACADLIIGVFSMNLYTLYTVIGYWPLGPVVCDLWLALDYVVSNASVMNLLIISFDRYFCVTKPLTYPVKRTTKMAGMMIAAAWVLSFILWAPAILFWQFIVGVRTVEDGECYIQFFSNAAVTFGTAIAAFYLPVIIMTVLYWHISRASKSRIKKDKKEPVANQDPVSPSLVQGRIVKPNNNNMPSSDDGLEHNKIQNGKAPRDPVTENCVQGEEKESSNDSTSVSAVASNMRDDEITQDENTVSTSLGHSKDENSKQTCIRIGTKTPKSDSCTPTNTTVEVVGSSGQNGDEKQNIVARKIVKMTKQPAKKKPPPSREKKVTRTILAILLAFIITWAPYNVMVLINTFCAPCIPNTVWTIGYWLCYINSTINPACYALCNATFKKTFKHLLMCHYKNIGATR

[19] = Oral bioavailability in rat; format: ADME, organism-based; conditions: in vivo; method in brief: as §1
[20] = molecular target: Voltage-gated inwardly rectifying potassium channel KCNH2 (Homo sapiens, UniProt Q12809); experiment: Inhibition of human ERG by patch clamp assay
Sequence of Voltage-gated inwardly rectifying potassium channel KCNH2 (Q12809 whole entry): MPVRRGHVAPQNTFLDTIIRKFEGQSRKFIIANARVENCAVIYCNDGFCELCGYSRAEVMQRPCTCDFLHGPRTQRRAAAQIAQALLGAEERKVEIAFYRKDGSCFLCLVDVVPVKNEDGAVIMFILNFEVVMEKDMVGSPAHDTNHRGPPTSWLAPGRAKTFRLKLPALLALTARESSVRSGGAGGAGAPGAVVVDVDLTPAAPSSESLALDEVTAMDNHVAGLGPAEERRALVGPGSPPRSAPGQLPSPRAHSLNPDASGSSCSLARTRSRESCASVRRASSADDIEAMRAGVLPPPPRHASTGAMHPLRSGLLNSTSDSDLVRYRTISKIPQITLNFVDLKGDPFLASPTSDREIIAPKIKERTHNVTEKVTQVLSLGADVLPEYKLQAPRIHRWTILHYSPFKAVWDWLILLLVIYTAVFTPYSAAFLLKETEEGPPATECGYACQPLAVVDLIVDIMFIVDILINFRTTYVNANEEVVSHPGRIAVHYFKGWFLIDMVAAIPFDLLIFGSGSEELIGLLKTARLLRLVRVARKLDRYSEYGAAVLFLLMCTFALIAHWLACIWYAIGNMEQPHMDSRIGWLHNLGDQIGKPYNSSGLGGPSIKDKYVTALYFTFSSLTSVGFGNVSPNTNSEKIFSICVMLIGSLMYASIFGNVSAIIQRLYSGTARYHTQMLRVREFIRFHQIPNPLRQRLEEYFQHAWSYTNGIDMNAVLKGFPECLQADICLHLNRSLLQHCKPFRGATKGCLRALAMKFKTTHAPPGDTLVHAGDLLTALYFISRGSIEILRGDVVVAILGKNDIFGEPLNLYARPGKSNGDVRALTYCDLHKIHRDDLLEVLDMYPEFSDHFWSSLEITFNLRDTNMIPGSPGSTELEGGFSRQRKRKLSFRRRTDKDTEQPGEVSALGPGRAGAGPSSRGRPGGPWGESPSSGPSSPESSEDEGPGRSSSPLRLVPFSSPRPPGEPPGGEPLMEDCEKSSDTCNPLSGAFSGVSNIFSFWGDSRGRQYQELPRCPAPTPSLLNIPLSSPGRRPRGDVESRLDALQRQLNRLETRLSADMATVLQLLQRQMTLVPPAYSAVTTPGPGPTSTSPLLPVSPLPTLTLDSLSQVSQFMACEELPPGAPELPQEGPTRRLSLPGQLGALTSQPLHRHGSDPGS

| half-life [1] | Vd [2] | clearance [3] | Kp at 6 h [4] | Ki (Histamine H3 receptor [5]) | Cmax [6] | Tmax [7] | bioavailability [8] | AUC [9] | Ki (Histamine H3 receptor [10]) | half-life [11] | half-life [12] | half-life [13] | IC50 [14] | inhibition [15] | inhibition [16] | inhibition [17] | IC50 [18] | bioavailability [19] | SMILES | IC50 [20] |
| --- | --- | --- | --- | --- | --- | --- | --- | --- | --- | --- | --- | --- | --- | --- | --- | --- | --- | --- | --- | --- |
| 1.3 h | 1.4 L/kg | 13 mL/min/kg | 1.6 | 9 nM | 287 ng/mL | 3.2 h | 22% | 1500 ng·h/mL | 3 nM | > 0.667 h | > 0.667 h | > 0.667 h | > 30000 nM | < 30% | < 30% | < 30% | 340 nM |  | Cc1nn(-c2ccccn2)c(=O)cc1-c1ccc(OC2CCN(C3CCC3)CC2)cc1 |  |
|  |  |  |  | 20 nM |  |  |  |  | 14 nM |  |  |  |  |  |  |  |  |  | O=c1cc(-c2ccc(OC3CCN(C4CCC4)CC3)nc2)cn[nH]1 |  |
|  |  |  |  | 2 nM |  |  |  |  | 2 nM |  |  |  |  |  |  |  |  | 21% | O=c1cc(-c2ccc(OC3CCN(C4CCC4)CC3)cc2)cn[nH]1 | 2000 nM |
